Experimental findings from ChEMBL document CHEMBL1156869, “Selective inhibitors of the JMJD2 histone demethylases: combined nondenaturing mass spectrometric screening and crystallographic approaches” (J Med Chem, 2010) are described below.

Calls of active or inactive are those of the source. The calls are words filed in the database; no cut-off is given here.

The nature of assay [1]: Inhibition of JMJD2E by ESI-MS binding assay. An outline of the steps:
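Nondenaturing ESI-MS binding: His-tagged JMJD2E desalted into 15 mM ammonium acetate pH 7.5. Protein (15 μM) mixed with 1 equiv Fe(II) and 1 equiv inhibitor, incubated 30 min at 37 °C, then analysed on a Q-TOF by nanospray. Read-out: ratio of JMJD2E–inhibitor complex to free JMJD2E.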

In assay [2] the target is T1, Lysine-specific demethylase 4A (Homo sapiens, UniProt O75164).
T1 sequence (O75164 whole entry): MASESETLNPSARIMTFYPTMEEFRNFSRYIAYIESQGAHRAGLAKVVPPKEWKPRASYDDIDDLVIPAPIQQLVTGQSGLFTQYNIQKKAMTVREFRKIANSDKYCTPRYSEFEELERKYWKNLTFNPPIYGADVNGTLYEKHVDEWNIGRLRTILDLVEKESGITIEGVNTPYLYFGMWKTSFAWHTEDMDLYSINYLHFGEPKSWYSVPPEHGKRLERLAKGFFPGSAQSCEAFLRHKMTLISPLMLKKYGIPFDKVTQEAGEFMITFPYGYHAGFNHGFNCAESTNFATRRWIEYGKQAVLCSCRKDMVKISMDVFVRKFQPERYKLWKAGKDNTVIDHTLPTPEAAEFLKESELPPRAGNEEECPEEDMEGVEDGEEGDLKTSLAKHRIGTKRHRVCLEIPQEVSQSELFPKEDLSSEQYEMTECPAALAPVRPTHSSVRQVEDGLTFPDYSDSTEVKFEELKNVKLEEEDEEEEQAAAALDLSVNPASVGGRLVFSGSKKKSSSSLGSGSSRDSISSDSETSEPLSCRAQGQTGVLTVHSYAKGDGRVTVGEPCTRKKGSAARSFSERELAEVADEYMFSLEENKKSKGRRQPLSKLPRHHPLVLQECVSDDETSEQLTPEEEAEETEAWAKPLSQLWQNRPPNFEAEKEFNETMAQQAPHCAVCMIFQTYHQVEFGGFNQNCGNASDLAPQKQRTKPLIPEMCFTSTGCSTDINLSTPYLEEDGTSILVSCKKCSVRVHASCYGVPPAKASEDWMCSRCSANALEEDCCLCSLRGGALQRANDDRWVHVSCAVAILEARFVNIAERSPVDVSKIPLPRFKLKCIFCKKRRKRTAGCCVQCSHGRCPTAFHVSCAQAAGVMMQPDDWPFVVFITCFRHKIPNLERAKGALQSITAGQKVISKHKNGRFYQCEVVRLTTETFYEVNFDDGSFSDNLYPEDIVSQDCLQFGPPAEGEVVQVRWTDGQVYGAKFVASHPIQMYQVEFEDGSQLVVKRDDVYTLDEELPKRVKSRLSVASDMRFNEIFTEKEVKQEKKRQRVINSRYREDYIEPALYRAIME
Nature of the assay: Inhibition of JMJD2A by MALDI-TOF assay. The gist of the method: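 Reaction started with 2OG (10 μM) and ARKme3STGGK peptide (10 μM), then 30 min at 37 °C. Quenched with methanol. MALDI-TOF methylation-state intensities gave % demethylation; IC50 from concentration variation.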

Assay [3] in a line: Binding to JMJD2E by nondenaturing ESI-MS, ratio of JMJD2E-inhibitor complex to free JMJD2E.
A short description of assay [4]: Inhibition of JMJD2E by MALDI-TOF assay.
Assay [5] can be described thus: Inhibition of JMJD2E by FDH coupled assay. The gist of the method:
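Formaldehyde dehydrogenase-coupled demethylation assay with initial rates from NADH production. IC50 determined from these rates; detection limit about 1 μM IC50.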

The species named for another assay is Homo sapiens. Nature of the assay: Inhibition of human […] by CODD biochemical assay.

`O=C(O)C(=O)N[C@H](Cc1ccc(OC(=O)N2CCOCC2)cc1)C(=O)O`: the result in assay [1] was Active.

In the case of `O=C(O)C(=O)N[C@H](Cc1ccc(OCc2ccccc2F)cc1)C(=O)O`, the IC50 (as a rule, the concentration at which inhibition is half-maximal) turned out to be 10 µM in assay [2], 25 µM in assay [4] and 16.6 µM in assay [5]. For the same molecule, the Ratio in assay [3] worked out at 3.6. The result in assay [1] was Active.

Turning to `O=C(O)C(=O)N[C@H](Cc1ccc(OS(=O)(=O)c2ccc(F)cc2)cc1)C(=O)O`, the IC50 in assay [2] stood at 20 µM; in assay [4] it was 38 µM; in assay [5] it was 11.7 µM. In the assay listed under Homo sapiens, the outcome was inactive. Further, in assay [1], the result was Active.

Take `O=C(O)C(=O)N[C@H](Cc1ccc(OC(=O)c2ccco2)cc1)C(=O)O`: in assay [3], the Ratio was 3.5. Besides, it took 20.1 µM to reach half-maximal inhibition in assay [5] (IC50). Also, the result in assay [1] was Active.

Regarding `O=C(O)C(=O)N[C@H](Cc1ccc(OCC(=O)c2ccc(N3CCCC3)cc2)cc1)C(=O)O`, the values for the IC50 in assay [2], in assay [4] and in assay [5] were 13 µM, 59 µM and 14.8 µM, respectively. Moreover, in assay [3], the Ratio amounted to 2. Besides, the outcome in assay [1] was Active.

Consider `O=C(O)C(=O)N[C@H](Cc1ccc(OC(=O)C2CCCCC2)cc1)C(=O)O`, for which the result in assay [1] was Active.

`O=C(O)C(=O)N[C@H](Cc1ccc(OCc2ccccc2[N+](=O)[O-])cc1)C(=O)O`: the Ratio in assay [3] amounted to 3.1. Moreover, in assay [5], the IC50 amounted to 14.7 µM. Also, the result in assay [1] was Active.

As to `O=C(Cc1ccc(Cl)cc1)Oc1ccc(C[C@@H](NC(=O)C(=O)O)C(=O)O)cc1`, the outcome in assay [1] was Active.

Regarding `O=C(Cc1ccccc1)Oc1ccc(C[C@@H](NC(=O)C(=O)O)C(=O)O)cc1`, the result in assay [1] was Active.

For the molecule `CCC(C(=O)Oc1ccc(C[C@@H](NC(=O)C(=O)O)C(=O)O)cc1)c1ccccc1` (some centres not stated), the result in assay [1] was Active.

Take `O=C(O)C(=O)N[C@H](Cc1ccc(OC(=O)c2cc3ccccc3s2)cc1)C(=O)O`: the result in assay [1] was Active.

Consider `CC(C)(C)c1ccc(S(=O)(=O)Oc2ccc(C[C@@H](NC(=O)C(=O)O)C(=O)O)cc2)cc1`, for which the IC50 in assay [2] worked out at 13 µM; in assay [4] it was 61 µM; in assay [5], 8.6 µM. In addition, the result in the assay listed under Homo sapiens was inactive. In addition, the outcome in assay [1] was Active.

Take `Cc1noc(C)c1C(=O)Oc1ccc(C[C@@H](NC(=O)C(=O)O)C(=O)O)cc1`: the result in assay [1] was Active.

As for `O=C(O)C(=O)N[C@H](Cc1ccc(OS(=O)(=O)c2ccc(Br)cc2)cc1)C(=O)O`, the values for the half-inhibitory concentration (IC50) in assay [2], in assay [4] and in assay [5] were 12 µM, 21 µM and 5.4 µM, respectively. Also, the result in the assay filed under Homo sapiens was inactive. Further, in assay [1], the result was Active.

Regarding `O=C(O)C(=O)N[C@H](Cc1ccc(OS(=O)(=O)c2ccccc2)cc1)C(=O)O`, the Ratio in assay [3] is 5.7. The molecule further showed an IC50 in assay [5] of 14.7 µM. In assay [1], the outcome was Active.

In the case of `CC(C)CC(=O)Oc1ccc(C[C@@H](NC(=O)C(=O)O)C(=O)O)cc1`, the result in assay [1] was Active.

In the case of `Cc1noc(C)c1S(=O)(=O)Oc1ccc(C[C@@H](NC(=O)C(=O)O)C(=O)O)cc1`, in assay [3], the Ratio was 1. The IC50 in assay [5] amounted to 82.9 µM. The outcome in assay [1] was Active.

On to `O=C(O)C(=O)N[C@H](Cc1ccc(OC(=O)c2cccs2)cc1)C(=O)O`, for which the result in assay [1] was Active.

`O=C(O)C(=O)N[C@H](Cc1ccc(OCc2ccccc2)cc1)C(=O)O`: the Ratio in assay [3] worked out at 1.7. The IC50 in assay [4] was determined as 76 µM; in assay [5], 37.1 µM. Also, in assay [1], the result was Active.

On to `O=C(O)C(=O)N[C@H](Cc1ccc(OCCCN2C(=O)c3ccccc3C2=O)cc1)C(=O)O`, for which the Ratio in assay [3] was found to be 0.9. The molecule further showed an IC50 in assay [5] of 326 µM. Further, the outcome in assay [1] was Active.

Take `CC(C)(C)C(=O)COc1ccc(C[C@@H](NC(=O)C(=O)O)C(=O)O)cc1`: the Ratio in assay [3] worked out at 0.9. Further, in assay [5], the half-inhibitory concentration (IC50) came to 185 µM. For the same molecule, the result in assay [1] was Active.

On to `O=C(O)C(=O)N[C@H](Cc1ccc(OC(=O)c2cnn(-c3ccc(Cl)cc3)c2C(F)(F)F)cc1)C(=O)O`, for which the result in assay [1] was Active.
